7 compounds from ChEMBL document CHEMBL1250503, “Stereoselective synthesis and biological evaluation of (R)-rugulactone, (6R)-((4R)-hydroxy-6-phenyl-hex-2-enyl)-5,6-dihydro-pyran-2-one and its 4S epimer” (2010) can be followed below.

Common to all, as to type: functional
For one test, the system named is Bacillus subtilis. The experiment in a line: Antibacterial activity against Bacillus subtilis MTCC 441 by broth dilution method. Summed up:
(§1)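 Broth dilution per National Committee for Clinical Laboratory (NCCL) standards against a bacterial panel. The read-out is the minimum inhibitory concentration (MIC).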

The test system of the next test is Staphylococcus aureus. The experiment in a line: Antibacterial activity against Staphylococcus aureus MTCC 96 by broth dilution method. Summed up:
as §1
In general terms: In broth dilution the organism is exposed to a series of concentrations in liquid medium.

For test [1], the system named is Staphylococcus epidermidis. The test is described as follows: Antibacterial activity against Staphylococcus epidermidis MTCC 437 by broth dilution method. Summed up:
as §1

In another test the test system is Escherichia coli. The experiment in a line: Antibacterial activity against Escherichia coli MTCC 443 by broth dilution method. The method in brief: as §1
In another test the test system is Pseudomonas aeruginosa. The test is described as follows: Antibacterial activity against Pseudomonas aeruginosa MTCC 741 by broth dilution method. Summed up: as §1
Another test concerns Klebsiella pneumoniae. The test is described as follows: Antibacterial activity against Klebsiella pneumoniae MTCC 39 by broth dilution method. The method in brief: as §1
The test system of test [2] is Rhizopus arrhizus. The experiment in a line: Antifungal activity against Rhizopus oryzae MTCC 262 at 30 ug/ml after 24 to 96 hrs by agar cup diffusion method. The conditions noted are these: read-out: DIZ. The method in brief: (§2)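 Agar cup diffusion on autoclaved Potato Dextrose Agar. 0.5 ml of 24 h old test-organism culture was spread over the solidified agar, and 6 mm cups were bored. Compounds were dissolved in DMSO and added to the cups at two concentrations. A clotrimazole control was included. Plates were held at room temperature for 24–96 h, and inhibition zone diameters were measured.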

The test system of test [3] is Aspergillus niger. The experiment in a line: Antifungal activity against Aspergillus niger MTCC 1344 at 30 ug/ml after 24 to 96 hrs by agar cup diffusion method. The following applies: read-out: DIZ. Summed up: as §2
Test [4] deals with Candida albicans. The experiment in a line: Antifungal activity against Candida albicans MTCC 227 at 30 ug/ml after 24 to 96 hrs by agar cup diffusion method. The following applies: read-out: DIZ. Summed up:
as §2

Test [5] deals with Saccharomyces cerevisiae. The experiment in a line: Antifungal activity against Saccharomyces cerevisiae MTCC 171 at 30 ug/ml after 24 to 96 hrs by agar cup diffusion method. The following applies: read-out: DIZ. The method in brief: as §2
The test system of test [6] is Rhizopus arrhizus. The experiment in a line: Antifungal activity against Rhizopus oryzae MTCC 262 at 100 ug/ml after 24 to 96 hrs by agar cup diffusion method. The following applies: read-out: DIZ. The method in brief: as §2
Test [7] relates to Aspergillus niger. The experiment in a line: Antifungal activity against Aspergillus niger MTCC 1344 at 100 ug/ml after 24 to 96 hrs by agar cup diffusion method. The following applies: read-out: DIZ. The method in brief:
as §2

Test [8] deals with Candida albicans. The test is described as follows: Antifungal activity against Candida albicans MTCC 227 at 100 ug/ml after 24 to 96 hrs by agar cup diffusion method. The following applies: read-out: DIZ. Summed up:
as §2

Test [9] has as its system Saccharomyces cerevisiae. The test is described as follows: Antifungal activity against Saccharomyces cerevisiae MTCC 171 at 100 ug/ml after 24 to 96 hrs by agar cup diffusion method. The following applies: read-out: DIZ. The method in brief:
as §2

Converted amounts (≈) assume the structure as drawn.

For orientation: MIC means the least concentration at which growth counts as inhibited. With `O=C(/C=C/C[C@@H]1CC=CC(=O)O1)CCc1ccccc1` [R-RUGULACTONE], the minimum inhibitory concentration (MIC) is 100 µg/mL (≈ 370 µM) in the test on Bacillus subtilis; 50 µg/mL (≈ 185 µM) against Staphylococcus aureus; 50 µg/mL (≈ 185 µM) in [1]; 50 µg/mL (≈ 185 µM) against Escherichia coli; 12.5 µg/mL (≈ 46.2 µM) against Pseudomonas aeruginosa; 25 µg/mL (≈ 92.5 µM) in the test on Klebsiella pneumoniae. In addition, the zone of inhibition at 30 µg/mL in the test on Rhizopus arrhizus [2] came to 11 mm; in the test with Aspergillus niger [3] it was 14 mm; in the test on Candida albicans [4], 7 mm; with Saccharomyces cerevisiae [5], 7 mm. Besides, the zone of inhibition at 100 µg/mL came out at 12 mm in the test on Rhizopus arrhizus [6], 16 mm in the test with Aspergillus niger [7], 8 mm in the test on Candida albicans [8] and 8 mm with Saccharomyces cerevisiae [9].

On to `CN[C@@H]1[C@H](O[C@H]2[C@H](O[C@H]3[C@H](O)[C@@H](O)[C@H](N=C(N)N)[C@@H](O)[C@@H]3N=C(N)N)O[C@@H](C)[C@]2(O)C=O)O[C@@H](CO)[C@H](O)[C@H]1O` [STREPTOMYCIN], for which the MIC in the test on Escherichia coli, in the test with Pseudomonas aeruginosa and in the test with Klebsiella pneumoniae was 1.56 µg/mL (≈ 2.69 µM) each time.

For `Clc1ccccc1C(c1ccccc1)(c1ccccc1)n1ccnc1` [CLOTRIMAZOLE], the zone of inhibition at 30 µg/mL with Rhizopus arrhizus [2] came to 21 mm; in the test on Aspergillus niger [3] it was 18 mm; in the test on Candida albicans [4] it was 22 mm; in the test on Saccharomyces cerevisiae [5] it was 23 mm.

`CC1(C)S[C@@H]2[C@H](NC(=O)Cc3ccccc3)C(=O)N2[C@H]1C(=O)O` [PENICILLIN G]: the MIC (with Bacillus subtilis; in the test with Staphylococcus aureus; in test [1]) was 1.56 µg/mL (≈ 4.67 µM) in each case.

For the compound `O=C1CN(/N=C/c2ccc([N+](=O)[O-])o2)C(=O)N1` [NITROFURANTOIN], the minimum inhibitory concentration (MIC) in the test with Bacillus subtilis came out at 100 µg/mL (≈ 420 µM); against Staphylococcus aureus, 50 µg/mL (≈ 210 µM); in test [1], 50 µg/mL (≈ 210 µM); in the test with Escherichia coli, 25 µg/mL (≈ 105 µM); against Pseudomonas aeruginosa, 100 µg/mL (≈ 420 µM); against Klebsiella pneumoniae, 50 µg/mL (≈ 210 µM).

Turning to `O=C1C=CC[C@@H](C/C=C/[C@@H](O)CCc2ccccc2)O1`, the MIC in the test on Bacillus subtilis came to 50 µg/mL (≈ 184 µM); against Staphylococcus aureus, 100 µg/mL (≈ 367 µM); in [1], 100 µg/mL (≈ 367 µM); in the test on Escherichia coli, 100 µg/mL (≈ 367 µM); in the test on Pseudomonas aeruginosa it was 50 µg/mL (≈ 184 µM); in the test on Klebsiella pneumoniae, 100 µg/mL (≈ 367 µM). The zone of inhibition at 30 µg/mL in the test on Rhizopus arrhizus [2] worked out at 12 mm; in the test with Aspergillus niger [3] it was 9 mm; in the test with Candida albicans [4] it was 9 mm; in the test with Saccharomyces cerevisiae [5] it was 8 mm. In addition, the zone of inhibition at 100 µg/mL in the test on Rhizopus arrhizus [6] turned out to be 16 mm; in the test on Aspergillus niger [7] it was 12 mm; in the test with Candida albicans [8] it was 8 mm; in the test with Saccharomyces cerevisiae [9], 10 mm.

On to `O=C1C=CC[C@@H](C/C=C/[C@H](O)CCc2ccccc2)O1`, for which the MIC in the test on Bacillus subtilis came out at 100 µg/mL (≈ 367 µM); in the test with Staphylococcus aureus, 50 µg/mL (≈ 184 µM); in test [1], 50 µg/mL (≈ 184 µM); with Escherichia coli, 100 µg/mL (≈ 367 µM); against Pseudomonas aeruginosa, 25 µg/mL (≈ 91.8 µM); against Klebsiella pneumoniae, 100 µg/mL (≈ 367 µM). Also, the zone of inhibition at 30 µg/mL in the test on Rhizopus arrhizus [2] was determined as 12 mm; in the test with Aspergillus niger [3], 11 mm; with Candida albicans [4], 8 mm; in the test on Saccharomyces cerevisiae [5], 8 mm. Besides, the zone of inhibition at 100 µg/mL in the test on Rhizopus arrhizus [6] amounted to 14 mm; with Aspergillus niger [7], 14 mm; in the test with Candida albicans [8], 10 mm; in the test with Saccharomyces cerevisiae [9] it was 11 mm.
